Screening data deposited in PubChem BioAssay by Johns Hopkins Ion Channel Center.
This is a sample that favours compounds with a hit; in the whole collection about 3.5% have one here.
RGS4 block: RGS4 inhibitors, primary screen, cell-based, HEK293 M3R inducible RGS4, calcium flux. AID 463165, 2010. Fluo-4 calcium flux; hits give high values; triggered by carbachol at its EC20. B-score at 10 µM. Regulator of G-protein signaling 4 (Homo sapiens), P49798. actives 0.45% (n = 310,000);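 active = B-score, a plate-corrected calcium signal, over three deviations above library mean, with baseline fluorescence within five deviations of library mean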;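 note: RGS4 expression induced by doxycycline in cells with stable M3 receptor; B-score is computed from the integrated fluorescence ratio over baseline after carbachol; higher B-score means a larger calcium signal and so more RGS4 inhibition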
Target sequence (P49798 whole entry, looked up): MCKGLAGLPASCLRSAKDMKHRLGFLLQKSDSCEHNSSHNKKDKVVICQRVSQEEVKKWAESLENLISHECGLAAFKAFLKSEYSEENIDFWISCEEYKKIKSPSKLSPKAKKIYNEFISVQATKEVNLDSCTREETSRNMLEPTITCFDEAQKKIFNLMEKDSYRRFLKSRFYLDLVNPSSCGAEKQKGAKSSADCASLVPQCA
RGS4 act: RGS4 potentiators or activators, primary screen, cell-based, HEK293 M3R inducible RGS4, calcium flux; carbachol calcium flux Fluo4; hits give low values; B-score at 10 µM; actives 0.92% (n = 310,000); AID 463111, 2010;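 active = B-score of the integrated calcium signal more than 4 SD below the library mean, with starting fluorescence not abnormally high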;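 note: negative B-score means reduced calcium response which marks RGS4 activation or potentiation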
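Assay system: Inducible-RGS4 HEK293 cells carrying M3 receptor | Schedule: Compound preincubation 20 min at room temperature before agonist | Signal: Kinetic calcium fluorescence imaging with Fluo4-AM dye, 2 µM | Read-out basis: B score from integrated fluorescence ratio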
MrgX1 allo act: positive allosteric modulators of MrgX1, primary screen, HEK293 cells, Fluo-4 calcium flux; FDSS; hits give high values; B-score at 10 µM; actives 0.63% (n = 310,000);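 active = plate-corrected calcium response at least 3 library SD above typical, normal starting fluorescence, not activating the receptor alone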;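 note: compound read alongside a low EC10 to EC30 dose of BAM8-22 agonist; peak minus trough fluorescence over baseline measured at the second addition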
Target sequence (Q96LB2 whole entry, looked up): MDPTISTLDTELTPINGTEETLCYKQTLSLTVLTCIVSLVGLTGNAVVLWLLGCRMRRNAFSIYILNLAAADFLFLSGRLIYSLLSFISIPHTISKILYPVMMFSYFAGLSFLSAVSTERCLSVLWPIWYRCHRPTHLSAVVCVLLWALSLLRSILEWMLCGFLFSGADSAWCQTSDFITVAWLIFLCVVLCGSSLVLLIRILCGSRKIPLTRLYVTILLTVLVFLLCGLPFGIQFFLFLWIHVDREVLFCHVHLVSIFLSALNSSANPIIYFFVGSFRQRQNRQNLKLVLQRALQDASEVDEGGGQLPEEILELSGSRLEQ
MrgX1 agonist: agonists of human MrgX1 receptor, primary screen, HEK293 cells, Fluo-4 calcium flux; Mas-related G-protein coupled receptor member X1 (Homo sapiens), Q96LB2; Fluo-4 calcium fluorescence, agonist mode; hits give high values; B-score at 10 µM; actives 0.44% (n = 310,000); AID 588627, 2011;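 active = calcium response B-score plate-corrected fluorescence ratio at least 3 library SD, with starting fluorescence B-score inside 5 SD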
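Test system: HEK293 cells stably expressing human MrgX1 receptor; amount: 15,000 cells per well; doses: compound delivered in addition one of three; times: overnight plating before 1 h dye loading; detection: Fluo-4 NW calcium-flux fluorescence, kinetic read; read-out basis: B-scored fluorescence response ratio; controls: positive and negative controls per plate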
MrgX1 antag: antagonists of human MrgX1 receptor, primary screen, HEK293 cells, Fluo-4 calcium flux. B-score at 10 µM. actives 1.3% (n = 310,000). AID 588676, 2011. BAM8-22 antagonism; hits give low values. Mas-related G-protein coupled receptor member X1 (Homo sapiens), Q96LB2;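 active = calcium-response B-score plate-corrected more than 3 library SD below zero, starting fluorescence within 5 deviations, no agonist response on first addition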;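 note: peak minus trough fluorescence over baseline after final BAM8-22 challenge near maximal dose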
Large screens that a line does not name were inactive; ! = not confirmed by another sample.

COc1ccc(Nc2nc(N)c([N+](=O)[O-])c(NC3CCCCC3)n2)cc1	RGS4 act -9.4
C#CCOCCOCCOCCNc1nc(N2CCN(C(=O)CCCCCCCCCCNC(=O)[C@H]([C@@H](C)CC)n3cc(CCCCN=C(N)N)nn3)CC2)nc(N2CCN(C(=O)CCCCCCCCCCNC(=O)[C@H](CCCN=C(N)N)n3cc(C[C@@H](C)CC)nn3)CC2)n1	MrgX1 agonist 33 (no result: RGS4 block, RGS4 act)
COc1ccc(-c2c[n+](CC(=O)OC3CC(C)CCC3C(C)C)c3n2CCC3)cc1 (stereo not given)	RGS4 act -7, MrgX1 antag -4.9
CCC(CC)c1nn2c(N)c(/C=C3\C=Nc4ccccc43)c(=O)nc2s1	none
O=C(O)c1ccccc1N/N=C\c1ccnc2ccccc12	MrgX1 agonist 41
O=C1CSC(c2cccc([N+](=O)[O-])c2)N1c1ccccc1 (stereo not given)	RGS4 act -7.5
CC1=C(C)/C(=N\OS(=O)(=O)c2ccc(C)cc2)C=CC1=O	MrgX1 antag -5.2 (no result: RGS4 block, RGS4 act)
Cc1cc(C(=O)CSc2nnc(-c3ccccc3F)o2)c(C)n1Cc1cccs1	MrgX1 antag -6.04
O=C(NC(Cc1ccccc1)C(=O)Oc1ccc2c(C(F)(F)F)cc(=O)oc2c1)OCc1ccccc1 (stereo not given)	MrgX1 allo act 8.4
Cc1oc2c(c(=O)c1C)C(=O)CC(c1ccccc1)C2 (stereo not given)	none
Cc1cccc(NC(=O)Nc2ccc3c(c2)CCC3)c1	none
O=[N+]([O-])c1cc(Br)c(Nc2ccccc2)c([N+](=O)[O-])c1	MrgX1 allo act 6.6
O=C(Nc1ccccc1O)c1ccccc1O	MrgX1 antag -5.8
COc1ccc(C(=O)N/N=C/c2sc(N3CCOCC3)nc2-c2ccccc2)cc1OC	none
Cc1cccc(NC(=O)Nc2c(C)n(C)n(-c3ccccc3)c2=O)c1C	none
Cc1cccc(C(=O)NC(=S)NCc2ccccc2)c1	none
CC12COC3(C(N)=O)CC1CCC32C (stereo not given)	none
CCCCCCCCCCCCCCCCn1cc[n+](C)c1	RGS4 act -9.54!, MrgX1 antag -7.33!
COc1cc(/C=C2\SC(N)=NC2=O)cc(Cl)c1O	MrgX1 agonist 30
Cc1cc(=O)oc2cc(OCC(=O)OCC(=O)Nc3c(C)n(C)n(-c4ccccc4)c3=O)ccc12	MrgX1 antag -8.79
CC(=O)c1sccc1NC(=O)CC(C)(C)CC(=O)O	none
O=C(/C=C/c1cccs1)NC(=S)NNC(=O)Cc1cccs1	MrgX1 agonist 48
Cc1cc(C)c(C)c(S(=O)(=O)N2CCC(C(=O)N3CC(C)CC(C)C3)CC2)c1C (stereo not given)	none
Cc1cc(Br)ccc1NC(=S)NCCc1ccccc1	none
CC1CCN(CCOc2cccc(Br)c2)CC1	none
COc1cccc(NC(=S)N(CCCN2CCOCC2)C(C)c2cc3ccccc3o2)c1 (stereo not given)	none
COc1cc(CNC(C)c2ccccc2)cc(Br)c1OCc1ccc(F)cc1 (stereo not given)	RGS4 act -8.5
Cc1ccc(S(=O)(=O)NCC(=O)N(CC(=O)NCc2ccco2)Cc2ccccc2)cc1	MrgX1 agonist 35.9
CCOC(=O)N1CCN(Cc2cc(=O)oc3ccc(Cl)cc23)CC1	none
O=C(CCC(=O)c1ccccc1)Nc1ccc(C(=O)O)cc1	none
CC(=O)c1sc(NC(=O)c2ccccc2)nc1-c1ccccc1	none
CC(C)Cn1c(=O)c(C(=O)Nc2ccncc2)c(O)c2ccccc21	RGS4 act -8.92
Cc1ccoc1C(=O)NCCNc1ccc(Cl)cc1[N+](=O)[O-]	MrgX1 antag -5.09
CS(=O)(=O)Oc1ccc2c(c1)O/C(=C\c1cccnc1)C2=O	none
COc1cc(/C=C2/C(=O)NN(c3cccc(C)c3)C2=O)cc([N+](=O)[O-])c1O	MrgX1 antag -9.59
COC(=O)[C@@]1(Cc2ccc(F)cc2)[C@H]2c3cc(C(=O)N(C)C)n(Cc4ccc(OC)c(OC)c4)c3C[C@H]2CN1C(=O)c1ccccc1	none
Cc1ccc(C)c(N2CCN(C(=O)c3ccc(CS(=O)Cc4ccc(Cl)cc4)o3)CC2)c1 (stereo not given)	RGS4 act -8.5
Cn1c(N)c(-c2ccccc2)c2ccc([N+](=O)[O-])cc2c1=O	MrgX1 agonist 30
Cc1sc2ncnc(N3CCC(C(=O)NNC(=O)COc4cccc(C(F)(F)F)c4)CC3)c2c1C	none
O=C(OCC(=O)N1CCN(c2ccccc2)CC1)c1ccc(O)cc1O	none
Cc1cc(=O)n2nc(N3CCC(C(=O)NCc4ccccc4Cl)CC3)sc2n1	none
COc1cccc(NC2=C(NCCO)C(=O)c3ccccc3C2=O)c1	none
CCC1(CC)Cc2ccccc2C(C2=C(O)CC(C)(C)CC2=O)=N1	MrgX1 antag -4.83
CCn1c(C)cc(/C=C2/SC(=S)N(CC(=O)O)C2=O)c1C	MrgX1 allo act 17
COC(=O)c1ccc(NC(=O)Nc2ccc([N+](=O)[O-])cc2)cc1	MrgX1 antag -7.6
COc1ccc(-c2cc(C(F)(F)F)c3c(n2)sc2c(O)cc(=O)[nH]c23)c(OC)c1	MrgX1 agonist 39
CC(CCCC(C)(C)O)NCc1cn[nH]c1-c1ccc2c(c1)OCO2 (stereo not given)	none
c1ccc(OCCCCN2CCCCC2)cc1	none
CCOCCCN(C(=O)CCC(=O)Nc1cc(C)on1)C(C(=O)NC(C)(C)C)c1ccccc1Cl (stereo not given)	none
O=C(O)c1cc([N+](=O)[O-])ccc1N1CCC(Cc2ccccc2)CC1	MrgX1 agonist 40
COc1ccc(-n2cccc2C=O)cc1	none
C/C(=N\NC(=O)c1cccnc1)c1cc2ccccc2o1	MrgX1 antag -7.57
COc1ccc(S(=O)(=O)Cc2ccc(C(=O)N3CCN(c4cc(Cl)ccc4C)CC3)o2)cc1	RGS4 act -8.2
CCOC(=O)C1CCCN(C(=O)c2cnn3c(C(F)(F)F)cc(-c4ccccc4)nc23)C1 (stereo not given)	none
CC1Cc2ccccc2N1C(=O)CSc1nc2c(c(=O)n(C)c(=O)n2C)n1Cc1ccccc1 (stereo not given)	RGS4 act -7.2
COC(CN(C)C(=O)C1CCCN(S(=O)(=O)c2ccc3c(c2)oc(=O)n3C)C1)OC (stereo not given)	none
CN(C)[C@@H]1CCC[C@@H]1OC(=O)C(c1ccccc1)c1ccccc1	RGS4 act -7
C/C(=N/NC(=O)c1ccccc1O)c1ccc(N2C(=O)C3CCCCC3C2=O)cc1 (stereo not given)	MrgX1 antag -8
CN1CCN(CCC(=O)N2c3ccccc3Sc3ccc(Cl)cc32)CC1	none
